Activity calls are given as the source filed them.
What was measured:
Candida albicans [1] = test: Antifungal activity against Candida albicans ATCC 10261 after 48 hrs by broth microdilution method; assay type: functional; conditions: ATCC 10261, 48 h
Procedure, shortened: (§1)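 CLSI M27-A2 (yeasts) / M38-A (moulds) broth microdilution in RPMI 1640 buffered to pH 7.0 with 0.165 M MOPS. Malassezia furfur got the same medium supplemented with glucose, bile salts, glycerol, glycerol monostearate and Tween 20. Final inoculum 0.65 × 10^3–2.5 × 10^3 CFU/ml for yeasts and 0.87 × 10^4–3.8 × 10^4 CFU/ml for filamentous fungi. Incubation at 35°C except M. racemosus and F. solani, which were held at 30°C.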

Candida albicans [2] = test: Antifungal activity against Candida albicans ATCC 90028 after 48 hrs by broth microdilution method; assay type: functional; conditions: ATCC 90028, 48 h; procedure, shortened: as §1
Candida albicans [3] = test: Antifungal activity against Candida albicans TIMM 1623 after 48 hrs by broth microdilution method; assay type: functional; conditions: TIMM 1623, 48 h; procedure, shortened: as §1
Candida dubliniensis = test: Antifungal activity against Candida dubliniensis ATCC MYA-577 after 48 hrs by broth microdilution method; assay type: functional; conditions: ATCC MYA-577, 48 h; procedure, shortened: as §1
Nakaseomyces glabratus = test: Antifungal activity against Candida glabrata ATCC 90030 after 48 hrs by broth microdilution method; assay type: functional; conditions: ATCC 90030, 48 h; procedure, shortened: as §1
Cryptococcus neoformans [4] = test: Antifungal activity against Cryptococcus neoformans ATCC 90113 after 72 hrs by broth microdilution method; assay type: functional; conditions: ATCC 90113, 72 h; procedure, shortened: as §1
Saccharomyces cerevisiae = test: Antifungal activity against Saccharomyces cerevisiae ATCC 24657 after 48 hrs by broth microdilution method; assay type: functional; conditions: ATCC 24657, 48 h; procedure, shortened: as §1
Aspergillus fumigatus [5] = test: Antifungal activity against Aspergillus fumigatus IFM 46895 after 48 hrs by broth microdilution method; assay type: functional; conditions: IFM 46895, 48 h; procedure, shortened: as §1
Aspergillus fumigatus [6] = test: Antifungal activity against Aspergillus fumigatus IFM 49895 after 48 hrs by broth microdilution method; assay type: functional; conditions: IFM 49895, 48 h; procedure, shortened: as §1
Aspergillus nidulans = test: Antifungal activity against Aspergillus nidulans NBRC 33017 after 48 hrs by broth microdilution method; assay type: functional; conditions: NBRC 33017, 48 h; procedure, shortened: as §1
Aspergillus niger = test: Antifungal activity against Aspergillus niger NBRC 33023 after 48 hrs by broth microdilution method; assay type: functional; conditions: NBRC 33023, 48 h; procedure, shortened: as §1
Scedosporium boydii = test: Antifungal activity against Pseudallescheria boydii NBRC 32229 after 72 hrs by broth microdilution method; assay type: functional; conditions: NBRC 32229, 72 h; procedure, shortened: as §1
Rhizopus arrhizus = test: Antifungal activity against Rhizopus oryzae NBRC 31005 after 24 hrs by broth microdilution method; assay type: functional; conditions: NBRC 31005, 24 h; procedure, shortened: as §1
Trichophyton rubrum = test: Antifungal activity against Trichophyton rubrum NBRC 5467 after 72 hrs by broth microdilution method; assay type: functional; conditions: NBRC 5467, 72 h; procedure, shortened: as §1
Candida albicans [7] = test: Antifungal activity against Candida albicans ATCC 64550 after 47 hrs by broth microdilution method; assay type: functional; conditions: ATCC 64550, 47 h
Procedure, shortened: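 Fluconazole-resistant or susceptible-dose-dependent C. albicans ATCC strains were tested by broth microdilution in RPMI 1640-MOPS. Inoculum was 1.1 × 10^3–1.5 × 10^3 CFU/ml, with incubation at 35°C for about 47 h. Yeast MIC was read as about 50% turbidity decrease relative to growth control, except amphotericin B, read at complete inhibition.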

Candida albicans [8] = test: Antifungal activity against Candida albicans ATCC 96901 after 47 hrs by broth microdilution method; assay type: functional; conditions: ATCC 96901, 47 h
Procedure, shortened: (§2)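 Fluconazole-resistant or susceptible-dose-dependent ATCC C. albicans strains were tested by CLSI M27-A2 broth microdilution in RPMI 1640–0.165 M MOPS, pH 7.0, with a final inoculum of 1.1–1.5 × 10^3 CFU/ml at 35°C for about 47 h. MIC was the lowest concentration with a prominent (~50%) turbidity decrease relative to growth control; amphotericin B was read at complete inhibition.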

Candida albicans [9] = test: Antifungal activity against Candida albicans ATCC MYA-573 after 47 hrs by broth microdilution method; assay type: functional; conditions: ATCC MYA-573, 47 h; procedure, shortened: as §2
Candida albicans [10] = test: Antifungal activity against Candida albicans ATCC MYA-575 after 47 hrs by broth microdilution method; assay type: functional; conditions: ATCC MYA-575, 47 h; procedure, shortened: as §2
Candida albicans [11] = test: Antifungal activity against Candida albicans ATCC MYA-1003 after 47 hrs by broth microdilution method; assay type: functional; conditions: ATCC MYA-1003, 47 h; procedure, shortened: as §2
[12] = tested on: Meyerozyma guilliermondii; test: Antifungal activity against Candida guilliermondii clinical isolates after 48 hrs by broth microdilution method; assay type: functional
Procedure, shortened: (§3)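 Clinical isolates from Japanese hospitals or culture collections were tested by broth microdilution in RPMI 1640-MOPS. Inoculum was 0.57 × 10^3–2.5 × 10^3 CFU/ml for yeasts and 0.4 × 10^4–3.3 × 10^4 CFU/ml for filamentous fungi. Incubation was at 35°C for about 48 h, or 72 h where footnoted. Results were summarised as MIC range, MIC50 and MIC90.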

Pichia kudriavzevii = test: Antifungal activity against Candida krusei clinical isolates after 48 hrs by broth microdilution method; assay type: functional
Procedure, shortened: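 Japanese hospital Candida isolates were tested by CLSI M27-A2 broth microdilution in RPMI 1640–MOPS, pH 7.0, with inocula of 0.57–2.5 × 10^3 CFU/ml at 35°C for about 48 h. Inocula came from 24-h potato dextrose agar cultures. MIC was the lowest concentration with about 50% turbidity reduction versus growth control (complete inhibition for amphotericin B). Range, MIC50 and MIC90 were reported.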

Candida tropicalis = test: Antifungal activity against Candida tropicalis clinical isolates after 48 hrs by broth microdilution method; assay type: functional; procedure, shortened: as §3
Cryptococcus neoformans [13] = test: Antifungal activity against Cryptococcus neoformans clinical isolates after 72 hrs by broth microdilution method; assay type: functional; procedure, shortened: as §3
Aspergillus fumigatus [14] = test: Antifungal activity against Aspergillus fumigatus clinical isolates after 48 hrs by broth microdilution method; assay type: functional; procedure, shortened: as §3
Aspergillus fumigatus [15] = test: Antifungal activity against Aspergillus fumigatus IFM 46895 infected ICR mouse assessed as delay in mortality of mouse at 1 mg/kg after 6 days; assay type: functional, organism-based; set-up: dose 1 mg/kg
Procedure, shortened: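 Male ICR mice, 4 weeks old and SPF, were made neutropenic with intraperitoneal cyclophosphamide. The schedule was 200 mg/kg on day −3 (day −4 for Cryptococcus) plus 100 mg/kg on day +1. Infection was by tail-vein injection of 0.2 ml suspension: C. albicans 3.0 × 10^4, C. neoformans 9.1 × 10^4, A. fumigatus conidia 8.4 × 10^4 CFU/mouse. Drugs were given subcutaneously once daily for 7 days from 2 h post-infection; controls received saline. Groups had 8–10 mice.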

C[C@@H]1[C@H](O)[C@@H](C)/C=C/C=C/C=C/C=C/C=C/C=C/C=C/[C@H](O[C@@H]2O[C@H](C)[C@@H](O)[C@H](N)[C@@H]2O)C[C@@H]2O[C@](O)(C[C@@H](O)C[C@@H](O)[C@H](O)CC[C@@H](O)C[C@@H](O)CC(=O)O[C@H]1C)C[C@H](O)[C@H]2C(=O)O [AMPHOTERICIN B]
2 µg/mL: MFC (Candida albicans [1]) | MFC (Candida dubliniensis) | MFC (Cryptococcus neoformans [4]) | MIC (Cryptococcus neoformans [4]) | MFC (Saccharomyces cerevisiae) | MFC (Aspergillus fumigatus [5]) | MIC (Aspergillus fumigatus [5]) | MFC (Aspergillus fumigatus [6]) | MIC (Aspergillus fumigatus [6]) | MFC (Aspergillus nidulans) | MIC (Aspergillus nidulans) | MFC (Aspergillus niger) | MIC (Aspergillus niger) | MIC (Candida albicans [9]) | MIC (Candida albicans [10]) | MIC (Candida albicans [11]) | MIC (Pichia kudriavzevii) | MIC50 (Pichia kudriavzevii) | MIC90 (Pichia kudriavzevii) | MIC90 (Candida tropicalis) | MIC50 (Aspergillus fumigatus [14]) | MIC90 (Aspergillus fumigatus [14])
> 1 µg/mL: MFC (Candida albicans [3])
> 64 µg/mL: MFC (Scedosporium boydii) | MIC (Scedosporium boydii)
active: Activity (Aspergillus fumigatus [15])
1 µg/mL: MIC (Candida albicans [1]) | MFC (Candida albicans [2]) | MIC (Candida albicans [2]) | MIC (Candida albicans [3]) | MIC (Candida dubliniensis) | MFC (Nakaseomyces glabratus) | MIC (Nakaseomyces glabratus) | MIC (Saccharomyces cerevisiae) | MFC (Rhizopus arrhizus) | MIC (Rhizopus arrhizus) | MFC (Trichophyton rubrum) | MIC (Trichophyton rubrum) | MIC (Candida albicans [7]) | MIC (Candida albicans [8]) | MIC50 [12] | MIC90 [12] | MIC (Candida tropicalis) | MIC50 (Candida tropicalis) | MIC (Cryptococcus neoformans [13]) | MIC50 (Cryptococcus neoformans [13]) | MIC90 (Cryptococcus neoformans [13])

From ChEMBL document CHEMBL1255303, “In vitro and in vivo antifungal activities of T-2307, a novel arylamidine” (2008)
